Assay type in all cases: functional
Assay [1] concerns Bacillus subtilis. Nature of the assay: Antibacterial activity against Bacillus subtilis MTCC 441 after 24 hrs by serial dilution method. Conditions: MTCC 441, 24 h. In short, it runs like this: (§1)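 Tube serial dilution MIC. Compounds held as 100 µg/ml stocks and serially diluted in tubes of 1 ml sterile double strength nutrient broth to 50–3.12 µg/ml. Each tube was inoculated with 100 µL of bacterial suspension in sterile saline. Incubation at 37 ± 1 °C for 24 h. Norfloxacin was the reference drug and DMSO the solvent control.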

The subject of assay [2] is Escherichia coli. Put plainly: Antibacterial activity against Escherichia coli MTCC 7443 after 24 hrs by serial dilution method. Conditions: MTCC 7443, 24 h. In outline: as §1
Assay [3] has as its system Aspergillus niger. Nature of the assay: Antifungal activity against Aspergillus niger MTCC 282 after 120 hrs by serial dilution method. The note with it: MTCC 282, 120 h. In short, it runs like this:
(§2)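 Tube serial dilution MIC in Sabouraud dextrose broth. Stocks of 100 µg/ml were diluted in 1 ml sterile medium to 50–3.12 µg/ml, and each tube was inoculated with 100 µL of fungal suspension in sterile saline. Incubation at 25 ± 1 °C, 48 h for C. albicans and 120 h for A. niger. Fluconazole was the reference drug and DMSO the solvent control.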

The test system of assay [4] is Candida albicans. Nature of the assay: Antifungal activity against Candida albicans MTCC 183 after 48 hrs by serial dilution method. The note with it: MTCC 183, 48 h. In short, it runs like this: as §2

In brackets after ≈: the same amount, converted by molar mass.

Turning to `O=C(CC(=O)OCc1cn(Cc2ccccc2)nn1)OCc1cn(Cc2ccccc2)nn1`, the MIC (usually the lowest concentration that inhibits growth of the organism) was 28 µM (≈ 12.5 µg/mL) in assay [1], 28 µM (≈ 12.5 µg/mL) in assay [2], 14 µM (≈ 6.25 µg/mL) in assay [3] and 14 µM (≈ 6.25 µg/mL) in assay [4].
For `O=C(CC(=O)OCc1cn(CCc2ccccc2)nn1)OCc1cn(CCc2ccccc2)nn1`, the minimum inhibitory concentration (MIC) in assay [1], in assay [2], in assay [3] and in assay [4] was 26.3 µM (≈ 12.5 µg/mL) throughout.
For `O=C(CCC(=O)OCc1cn(Cc2ccccc2)nn1)OCc1cn(Cc2ccccc2)nn1`, the MIC worked out at 27.1 µM (≈ 12.5 µg/mL) in assay [1], 27.1 µM (≈ 12.5 µg/mL) in assay [2], 27.1 µM (≈ 12.5 µg/mL) in assay [3] and 13.5 µM (≈ 6.22 µg/mL) in assay [4].
Consider `O=C(CCC(=O)OCc1cn(CCc2ccccc2)nn1)OCc1cn(CCc2ccccc2)nn1`, for which the MIC in assay [1] amounted to 25.6 µM (≈ 12.5 µg/mL); in assay [2], 12.8 µM (≈ 6.25 µg/mL); in assay [3], 25.6 µM (≈ 12.5 µg/mL); in assay [4], 12.8 µM (≈ 6.25 µg/mL).
Take `O=C(CCCC(=O)OCc1cn(Cc2ccccc2)nn1)OCc1cn(Cc2ccccc2)nn1`: the minimum inhibitory concentration (MIC) in assay [1] worked out at 26.3 µM (≈ 12.5 µg/mL); in assay [2], 26.3 µM (≈ 12.5 µg/mL); in assay [3], 26.3 µM (≈ 12.5 µg/mL); in assay [4], 13.5 µM (≈ 6.41 µg/mL).
On to `O=C(CCCC(=O)OCc1cn(CCc2ccccc2)nn1)OCc1cn(CCc2ccccc2)nn1`, for which the minimal inhibitory concentration (MIC) in assay [1], in assay [2], in assay [3] and in assay [4] was 24.9 µM (≈ 12.5 µg/mL) throughout.
For `O=C(CCCCC(=O)OCc1cn(Cc2ccccc2)nn1)OCc1cn(Cc2ccccc2)nn1`, the minimum inhibitory concentration (MIC) in assay [1] is 25.6 µM (≈ 12.5 µg/mL); in assay [2], 12.8 µM (≈ 6.25 µg/mL); in assay [3], 12.8 µM (≈ 6.25 µg/mL); in assay [4], 12.8 µM (≈ 6.25 µg/mL).
For `O=C(CCCCC(=O)OCc1cn(CCc2ccccc2)nn1)OCc1cn(CCc2ccccc2)nn1`, the MIC in assay [1] turned out to be 24.2 µM (≈ 12.5 µg/mL); in assay [2], 24.2 µM (≈ 12.5 µg/mL); in assay [3], 24.2 µM (≈ 12.5 µg/mL); in assay [4], 12.1 µM (≈ 6.25 µg/mL).
With `O=C(OCc1cn(Cc2ccccc2)nn1)c1cccc(C(=O)OCc2cn(Cc3ccccc3)nn2)n1`, the minimal inhibitory concentration (MIC) was 12.3 µM (≈ 6.27 µg/mL) in assay [1], 12.3 µM (≈ 6.27 µg/mL) in assay [2], 24.6 µM (≈ 12.5 µg/mL) in assay [3] and 12.3 µM (≈ 6.27 µg/mL) in assay [4].
Consider `O=C(OCc1cn(CCc2ccccc2)nn1)c1cccc(C(=O)OCc2cn(CCc3ccccc3)nn2)n1`, for which the MIC in assay [1], in assay [2], in assay [3] and in assay [4] was 23.3 µM (≈ 12.5 µg/mL) in each case.
On to `O=C(OCc1cn(CCc2ccccc2)nn1)c1cccc(C(=O)OCc2cn(CCc3ccccc3)nn2)c1`, for which the minimal inhibitory concentration (MIC) in assay [1], in assay [2], in assay [3] and in assay [4] was 23.3 µM (≈ 12.5 µg/mL) each time.
For the molecule `O=C(OCc1cn(CCc2ccccc2)nn1)c1ccc(C(=O)OCc2cn(CCc3ccccc3)nn2)cc1`, the MIC in assay [1], in assay [2], in assay [3] and in assay [4] was 23.3 µM (≈ 12.5 µg/mL) throughout.
As to `OC(Cn1cncn1)(Cn1cncn1)c1ccc(F)cc1F` [FLUCONAZOLE], the minimum inhibitory concentration (MIC) in assay [3] and in assay [4] was 10.2 µM (≈ 3.12 µg/mL) each time.
For the molecule `CCn1cc(C(=O)O)c(=O)c2cc(F)c(N3CCNCC3)cc21` [NORFLOXACIN], the MIC in assay [1] and in assay [2] was 9.8 µM (≈ 3.13 µg/mL) each time.
